# Results published in ChEMBL document CHEMBL1125242, “Synthesis and anticonvulsant activity of 1-acyl-2-pyrrolidinone derivatives” (J Med Chem, 1991).
# System: not listed separately
# Test: Degradation rate constant in the buffer solution(pH 7.4) was studied as a measure of the stability of the compound.
# Type: physicochemical
# Details: not given
# Procedure, shortened: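 A 0.1 M acetonitrile stock is added to preheated pH 7.4 phosphate buffer (0.1 M total, ionic strength 0.3 with NaCl) to 1 mM at 37 ± 0.2 °C. Aliquots are sampled over time. Pseudo-first-order fit gives the apparent rate constant in h⁻¹.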
row,Structure (SMILES),Degradation rate constant [h⁻¹]
1,CC(=O)N1CCCC1=O,0.015
2,CCCCCCC(=O)N1CCCC1=O,0.012
3,CCCC(=O)N1CCCC1=O,0.006
4,CCCCCCCCCC(=O)N1CCCC1=O,0.008
5,CCCCCCCCCCCC(=O)N1CCCC1=O,0.007
6,O=C1CCCN1 [2-PYRROLIDONE],< 0.0001

# System: Mus musculus
# Test: Sleeping time in mice after administration in mice induced by sodium pentobarbital
# Type: functional
# Details: not given
# Procedure, shortened: (§1)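 Male ddY mice (20–30 g) are dosed i.p. at 50 mg/kg as a suspension in pH 7.4 isotonic phosphate buffer with 1% CMC-Na (0.1 mL/10 g), 30 min before i.p. sodium pentobarbital (45 mg/kg). Loss of righting reflex and sleeping time are recorded per mouse. Mean ± SEM; Student's t test versus control.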
row,Structure (SMILES),Sleeping time [min]
1,CC(=O)N1CCCC1=O,38.2
2,CCCCCCC(=O)N1CCCC1=O,61.8
3,CCCC(=O)N1CCCC1=O,92
4,CCCCCCCCCCCC(=O)N1CCCC1=O,47.4
5,O=C1CCCN1 [2-PYRROLIDONE],24.8
6,NCCCC(=O)O [GAMMA-AMINOBUTYRIC ACID],25.7
7,CCCC(CCC)C(=O)O [VALPROIC ACID],36.4

# Species: Rattus norvegicus
# Test: Degradation rate constant in biological media of rat plasma homogenates.
# Type: ADME, organism-based
# Details: not given
# Procedure, shortened: (§2)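 Tissues come from male ddY mice (20–30 g) and male Wistar rats (200–250 g). Liver and brain are homogenized at 0–5 °C to 40% in pH 7.4 isotonic phosphate buffer and spun at 2500g for 15 min; the supernatant is used. Plasma is also used. A 0.1 M acetonitrile stock gives 1 mM final. Incubation at 37 ± 0.2 °C; apparent rate constant in h⁻¹.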
row,Structure (SMILES),Degradation rate constant [h⁻¹]
1,CC(=O)N1CCCC1=O,0.028
2,CCCCCCC(=O)N1CCCC1=O,0.056
3,CCCC(=O)N1CCCC1=O,0.054
4,CCCCCCCCCC(=O)N1CCCC1=O,0.025
5,CCCCCCCCCCCC(=O)N1CCCC1=O,0.016
6,O=C1CCCN1 [2-PYRROLIDONE],0.018

# Species: Mus musculus
# Test: Latency to the protection against lethality by picrotoxin was measured and evaluated as a percent of the control in mice.
# Type: functional
# Set-up: concentration or dose not given beside the values
# Details: not given
# Procedure, shortened: (§3)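 Male ddY mice (20–30 g) were given compound i.p. at 200 mg/kg as a suspension in pH 7.4 isotonic phosphate buffer with 1% CMC-Na, 15 min before s.c. picrotoxin 5 mg/kg. Dosing volume was 0.1 mL/10 g, and controls received vehicle. Latency to generalized clonic seizure and survival time were each expressed as % of control.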
row,Structure (SMILES),Survival time [%]
1,CC(=O)N1CCCC1=O,144
2,CCCCCCC(=O)N1CCCC1=O,116
3,CCCCC(=O)N1CCCC1=O,107
4,CCCC(=O)N1CCCC1=O,142
5,CCCCCCCCCC(=O)N1CCCC1=O,364
6,CCC(=O)N1CCCC1=O,112
7,O=C(O)CCC(=O)N1CCCC1=O,93
8,O=C1CCCN1C(=O)c1ccccc1,93
9,CCCCCCCCCCCC(=O)NCCCC(=O)O,388
10,CC(C)(C)C(=O)N1CCCC1=O,120
11,O=C1CCCN1C(=O)Cc1ccccc1,281
12,CCCCCCCCCCCC(=O)N1CCCC1=O,494
13,O=C1CCCN1 [2-PYRROLIDONE],102
14,CCC1(C)CC(=O)NC1=O (stereo unspecified) [ETHOSUXIMIDE],577
15,NCCCC(=O)O [GAMMA-AMINOBUTYRIC ACID],112
16,CCCC(CCC)C(=O)O [VALPROIC ACID],472

# Species: Rattus norvegicus
# Test: Degradation rate constant in biological media of rat liver homogenates.
# Type: ADME, organism-based
# Details: not given
# Procedure, shortened: as §2
row,Structure (SMILES),Degradation rate constant [h⁻¹]
1,CC(=O)N1CCCC1=O,0.097
2,CCCCCCC(=O)N1CCCC1=O,14.6
3,CCCC(=O)N1CCCC1=O,3.11
4,CCCCCCCCCC(=O)N1CCCC1=O,2.87
5,CCCCCCCCCCCC(=O)N1CCCC1=O,1.23
6,O=C1CCCN1 [2-PYRROLIDONE],0.03

# Species: Mus musculus
# Test: Compounds were evaluated for the effect on electroconvulsive-shock-induced disruption (ECS) of the memory of passive avoidance response (anti-amnesic activity) in mice and expressed as latency.
# Type: functional
# Details: not given
# Procedure, shortened: (§4)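 Male ddY mice (20–25 g) are dosed i.p. at 200 mg/kg as a suspension in pH 7.4 isotonic phosphate buffer with 1% CMC-Na (0.1 mL/10 g), 60 min before training. A two-compartment step-through box is used: lighted compartment, darkened compartment with grid floor, 30 V foot shock. Memory is disrupted by electroconvulsive shock. Mean ± SEM; Student's t test versus the ECS group.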
row,Structure (SMILES),Latency [s]
1,CCCCCCC(=O)N1CCCC1=O,240.6

# Species: Mus musculus
# Test: Degradation rate constant in biological media of mouse brain homogenates.
# Type: ADME, organism-based
# Details: not given
# Procedure, shortened: as §2
row,Structure (SMILES),Degradation rate constant [h⁻¹]
1,CC(=O)N1CCCC1=O,0.01
2,CCCCCCC(=O)N1CCCC1=O,0.086
3,CCCC(=O)N1CCCC1=O,0.016
4,CCCCCCCCCC(=O)N1CCCC1=O,0.326
5,CCCCCCCCCCCC(=O)N1CCCC1=O,0.155
6,O=C1CCCN1 [2-PYRROLIDONE],0.002

# Species: Rattus norvegicus
# Test: Degradation rate constant in biological media of rat brain homogenates.
# Type: ADME, organism-based
# Details: not given
# Procedure, shortened: as §2
row,Structure (SMILES),Degradation rate constant [h⁻¹]
1,CC(=O)N1CCCC1=O,0.014
2,CCCCCCC(=O)N1CCCC1=O,0.075
3,CCCC(=O)N1CCCC1=O,0.016
4,CCCCCCCCCC(=O)N1CCCC1=O,0.381
5,CCCCCCCCCCCC(=O)N1CCCC1=O,0.233
6,O=C1CCCN1 [2-PYRROLIDONE],0.016

# Species: Mus musculus
# Test: Degradation rate constant in biological media of mouse liver homogenates.
# Type: ADME, organism-based
# Details: not given
# Procedure, shortened: as §2
row,Structure (SMILES),Degradation rate constant [h⁻¹]
1,CC(=O)N1CCCC1=O,0.221
2,CCCCCCC(=O)N1CCCC1=O,11.9
3,CCCC(=O)N1CCCC1=O,1.35
4,CCCCCCCCCC(=O)N1CCCC1=O,2.53
5,CCCCCCCCCCCC(=O)N1CCCC1=O,0.789
6,O=C1CCCN1 [2-PYRROLIDONE],0.034

# Species: Mus musculus
# Test: Survival ratio was calculated for determination of dose dependency.
# Type: functional
# Details: not given
# Procedure, shortened: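 In male ddY mice (20–30 g), compound was given i.p. at varied doses as a suspension in pH 7.4 isotonic phosphate buffer with 1% CMC-Na, 15 min before s.c. picrotoxin 5 mg/kg. Dosing volume was 0.1 mL/10 g. Over 2 h of observation, the fraction of mice surviving was recorded at each dose to define dose dependency.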
row,Structure (SMILES),Survival ratio
1,CC(=O)N1CCCC1=O,0
2,CCCCCCC(=O)N1CCCC1=O,0
3,CCCCC(=O)N1CCCC1=O,0
4,CCCC(=O)N1CCCC1=O,0
5,CCCCCCCCCC(=O)N1CCCC1=O,50
6,CCC(=O)N1CCCC1=O,0
7,O=C(O)CCC(=O)N1CCCC1=O,0
8,O=C1CCCN1C(=O)c1ccccc1,0
9,CCCCCCCCCCCC(=O)NCCCC(=O)O,60
10,CC(C)(C)C(=O)N1CCCC1=O,0
11,O=C1CCCN1C(=O)Cc1ccccc1,33
12,CCCCCCCCCCCC(=O)N1CCCC1=O,80
13,O=C1CCCN1 [2-PYRROLIDONE],0
14,CCC1(C)CC(=O)NC1=O (stereo unspecified) [ETHOSUXIMIDE],100
15,CCCC(CCC)C(=O)O [VALPROIC ACID],63

# System: not listed separately
# Test: Apparent partition coefficient between 1-octanol and pH 5.0 phosphate buffer (0.1 M) at 37 degrees Centigrade.
# Type: physicochemical
# Details: 1-octanol/phosphate buffer, read-out: LogD5.0
# Procedure, shortened: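 Final drug concentration 2 mM. The value is reported as the log of the apparent partition coefficient.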
row,Structure (SMILES),logD
1,CC(=O)N1CCCC1=O,-0.05
2,CCCCCCC(=O)N1CCCC1=O,3.04
3,CCCC(=O)N1CCCC1=O,1.18
4,CCCCCCCCCC(=O)N1CCCC1=O,4.33
5,CCCCCCCCCCCC(=O)N1CCCC1=O,5.05
6,NCCCC(=O)O [GAMMA-AMINOBUTYRIC ACID],-3.33

# Species: Mus musculus
# Test: Latency to the onset of generalized clonic epileptic seizures by picrotoxin was measured and evaluated as a percent of the control in mice.
# Type: functional
# Set-up: concentration or dose not given beside the values
# Details: not given
# Procedure, shortened: as §3
row,Structure (SMILES),Latency to clonic seizure onset (% of control) [%]
1,CC(=O)N1CCCC1=O,97
2,CCCCCCC(=O)N1CCCC1=O,124
3,CCCCC(=O)N1CCCC1=O,78
4,CCCC(=O)N1CCCC1=O,92
5,CCCCCCCCCC(=O)N1CCCC1=O,302
6,CCC(=O)N1CCCC1=O,104
7,O=C(O)CCC(=O)N1CCCC1=O,113
8,O=C1CCCN1C(=O)c1ccccc1,114
9,CCCCCCCCCCCC(=O)NCCCC(=O)O,493
10,CC(C)(C)C(=O)N1CCCC1=O,101
11,O=C1CCCN1C(=O)Cc1ccccc1,106
12,CCCCCCCCCCCC(=O)N1CCCC1=O,129
13,O=C1CCCN1 [2-PYRROLIDONE],107
14,CCC1(C)CC(=O)NC1=O (stereo unspecified) [ETHOSUXIMIDE],792
15,NCCCC(=O)O [GAMMA-AMINOBUTYRIC ACID],115
16,CCCC(CCC)C(=O)O [VALPROIC ACID],171

# Species: Mus musculus
# Test: Compounds were evaluated for the effect on electroconvulsive-shock-induced disruption (ECS) of the memory of passive avoidance response (antiamnesic activity) in mice and expressed as latency.
# Type: functional
# Details: not given
# Procedure, shortened: as §4
row,Structure (SMILES),Latency [s]
1,CC(=O)N1CCCC1=O,101.7
2,CCCCCCCCCCCC(=O)N1CCCC1=O,278.8

# System: not listed separately
# Test: Solubility in pH 5.0 phosphate buffer (0.1 M) at 37 degrees Centigrade; Miscible
# Type: physicochemical
# Details: not given
row,Structure (SMILES),Saq
1,CC(=O)N1CCCC1=O,Miscible
2,O=C1CCCN1 [2-PYRROLIDONE],Miscible

# Species: Mus musculus
# Test: Compounds were evaluated for the effect on electroconvulsive-shock-induced disruption (ECS) of the memory of passive avoidance response (antiamnesic activity) in mice and expressed as learning time.
# Type: functional
# Details: not given
# Procedure, shortened: as §4
row,Structure (SMILES),Learning time [s]
1,CC(=O)N1CCCC1=O,15.3
2,CCCCCCC(=O)N1CCCC1=O,20.4
3,CCCCCCCCCCCC(=O)N1CCCC1=O,19.4

# System: Mus musculus
# Test: Onset for sleeping time after administration in mice induced by sodium pentobarbital
# Type: functional
# Details: not given
# Procedure, shortened: as §1
Structure (SMILES),Onset for sleep [min],"Onset for sleep, min"
CC(=O)N1CCCC1=O,6.9,–
CCCCCCC(=O)N1CCCC1=O,7.9,–
CCCC(=O)N1CCCC1=O,7.2,–
CCCCCCCCCCCC(=O)N1CCCC1=O,9.6,–
O=C1CCCN1 [2-PYRROLIDONE],10.2,–
NCCCC(=O)O [GAMMA-AMINOBUTYRIC ACID],10.1,–
CCCC(CCC)C(=O)O [VALPROIC ACID],–,10
